{"source": "ChEMBL document CHEMBL3734704", "about": "“Synthesis and Biological Evaluation of Novel Bouchardatine Derivatives as Potential Adipogenesis/Lipogenesis Inhibitors for Antiobesity Treatment” (J Med Chem, 2015)", "key": {"[1]": {"test_system": "3T3-L1", "test": "Induction of apoptosis in mouse 3T3L1 cells assessed as viable cells at 3 uM after 24 hrs by annexin-V-FITC and PI staining based flow cytometry (reference value: 98.95%)", "type": "functional", "conditions": "3T3-L1, 24 h, read-out: Activity"}, "[2]": {"test": "Downregulation of C/EBP delta mRNA level in mouse 3T3L1 cells at 3 uM after 2 and 24 hrs by RT-PCR analysis", "type": "functional, cell-based", "conditions": "3T3-L1", "summary_of_the_method": "(§1)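 3T3-L1 preadipocytes in adipogenic cocktail with compound (0.3-3.0 µM; 3 µM for the 2 h and 24 h time course). Total RNA extracted, cDNA made from 1 µg RNA with oligo primer, then PCR: 95 °C 10 min, 35 cycles of 95 °C 30 s, annealing 45 s, 72 °C 1 min, final 72 °C 10 min. Normalized to actin; n = 3.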"}, "[3]": {"test_system": "3T3-L1", "test": "Induction of apoptosis in mouse 3T3L1 cells assessed as early apoptotic cells at 3 uM after 24 hrs by annexin-V-FITC and PI staining based flow cytometry (reference value: 0.56%)", "type": "functional"}, "[4]": {"test": "Downregulation of PPAR-gamma level in mouse 3T3L1 cells at 0.3 to 3 uM after 3 days by western blot analysis", "type": "functional, cell-based", "conditions": "3T3-L1", "summary_of_the_method": "(§2)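 3T3-L1 preadipocytes incubated in adipogenic cocktail with or without compound (0.3, 1.0, 3.0 µM) for the stated periods. Protein levels measured by Western blot (RIPA lysis, PVDF, BSA block, primary 16 h at 4 °C, HRP secondary), normalized to GAPDH/Tubulin and expressed relative to controls; n = 3.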"}, "[5]": {"test": "Downregulation of PPAR-gamma mRNA level in mouse 3T3L1 cells at 0.3 to 3 uM after 24 hrs by RT-PCR analysis", "type": "functional, cell-based", "conditions": "3T3-L1", "summary_of_the_method": "as §1"}, "[6]": {"test_system": "HepG2", "test": "Decrease in triglyceride level in human HepG2 cells at 1 uM after 24 hrs by GPO-POD assay in presence of 0.5 mM oleic acid sodium", "type": "functional", "summary_of_the_method": "(§3)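 HepG-2 cells seeded, then after 24 h exposed to 0.5 mM oleic acid sodium plus compound (1 µM; dose series up to 10 µM) for 24 h, DMSO vehicle. Cells lysed in 0.2% Triton X-100 for 1 h, sonicated, centrifuged. Triglyceride measured by GPO-POD kit and cholesterol by kit, both normalized to BCA protein; n = 3.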"}, "[7]": {"test": "Downregulation of SREBP-1c level in mouse 3T3L1 cells at 0.3 to 3 uM after 3 days by western blot analysis", "type": "functional, cell-based", "conditions": "3T3-L1", "summary_of_the_method": "as §2"}, "[8]": {"test": "Downregulation of C/EBP alpha level in mouse 3T3L1 cells at 0.3 to 3 uM after 3 days by western blot analysis", "type": "functional, cell-based", "conditions": "3T3-L1", "summary_of_the_method": "as §2"}, "[9]": {"test_system": "3T3-L1", "test": "Induction of apoptosis in mouse 3T3L1 cells assessed as late apoptotic cells at 3 uM after 24 hrs by annexin-V-FITC and PI staining based flow cytometry (reference value: 0.03%)", "type": "functional"}, "[10]": {"test": "Downregulation of C/EBP alpha mRNA level in mouse 3T3L1 cells at 0.3 to 3 uM after 24 hrs by RT-PCR analysis", "type": "functional, cell-based", "conditions": "3T3-L1", "summary_of_the_method": "as §1"}, "[11]": {"test": "Cell cycle arrest in mouse 3T3L1 cells assessed as number of cells at G0/G1 phase at 3 uM after 24 hrs by flow cytometry (reference value: 37.6%)", "type": "functional, cell-based", "conditions": "3T3-L1"}, "[12]": {"test_system": "3T3-L1", "test": "Induction of apoptosis in mouse 3T3L1 cells assessed as viable cells at 0.3 uM after 24 hrs by annexin-V-FITC and PI staining based flow cytometry (reference value: 98.95%)", "type": "functional", "conditions": "3T3-L1, 24 h, read-out: Activity"}, "[13]": {"test": "Downregulation of C/EBP beta mRNA level in mouse 3T3L1 cells at 3 uM after 2 and 24 hrs by RT-PCR analysis", "type": "functional, cell-based", "conditions": "3T3-L1", "summary_of_the_method": "as §1"}, "[14]": {"test": "Downregulation of CaMKKalpha expression in mouse 3T3L1 cells by western blot analysis", "type": "functional, cell-based", "conditions": "3T3-L1"}, "[15]": {"test": "Downregulation of C/EBP alpha mRNA level in mouse 3T3L1 cells at 3 uM after 24 hrs by RT-PCR analysis", "type": "functional, cell-based", "conditions": "3T3-L1", "summary_of_the_method": "as §1"}, "[16]": {"test": "Decrease in triglyceride accumulation in mouse 3T3L1 cells at 1 uM for 3 days oil red O staining based microscopic analysis", "type": "functional, cell-based", "conditions": "3T3-L1", "summary_of_the_method": "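3T3-L1 cells differentiated from 2 days post-confluence with IBMX/dexamethasone/insulin cocktail for 3 days, then insulin medium to Day 6. Compounds at 1 and 10 µM added Day 0 for 3 days. Triglyceride read on Day 6 with Oil Red O (formaldehyde fixation, 30 min stain, isopropanol extraction, OD 510 nm); n = 3.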"}, "[17]": {"molecular_target": "T1, Serine/threonine-protein kinase STK11 (Mus musculus) (UniProt Q9WTK7)", "T1 sequence (whole entry)": "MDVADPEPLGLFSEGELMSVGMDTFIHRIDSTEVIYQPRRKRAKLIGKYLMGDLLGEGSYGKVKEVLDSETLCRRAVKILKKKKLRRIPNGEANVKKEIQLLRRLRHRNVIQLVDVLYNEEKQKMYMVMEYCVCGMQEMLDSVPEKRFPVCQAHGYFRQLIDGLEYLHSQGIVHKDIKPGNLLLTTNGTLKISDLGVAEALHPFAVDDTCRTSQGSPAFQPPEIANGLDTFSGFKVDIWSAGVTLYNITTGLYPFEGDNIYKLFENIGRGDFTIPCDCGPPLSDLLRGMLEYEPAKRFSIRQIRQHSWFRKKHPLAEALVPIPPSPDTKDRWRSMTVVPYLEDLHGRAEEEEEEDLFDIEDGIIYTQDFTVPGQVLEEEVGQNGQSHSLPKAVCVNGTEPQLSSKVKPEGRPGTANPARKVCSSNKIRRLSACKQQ", "test": "Activation of LKB1-mediated ACC in mouse 3T3L1 cells assessed as increase in phophorylated ACC level at 3 uM by western blot analysis", "type": "cell-based", "conditions": "3T3-L1, TDE = time-dependent effect", "summary_of_the_method": "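3T3-L1 preadipocytes held in adipogenic cocktail with or without compound at 3 µM, time course (10 min, 2 h, 24 h) during differentiation. Lysis in RIPA with protease/phosphatase inhibitors, SDS-PAGE, PVDF, BSA block, primary antibody 16 h at 4 °C, HRP secondary. Bands normalized to GAPDH, with the 10 min DMSO group set as 100%; n = 3.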"}, "[18]": {"test": "Cell cycle arrest in mouse 3T3L1 cells assessed as number of cells at S phase at 3 uM after 24 hrs by flow cytometry (reference value: 18.1%)", "type": "functional, cell-based", "conditions": "3T3-L1"}, "[19]": {"test_system": "HepG2", "test": "Decrease in triglyceride level in human HepG2 cells after 24 hrs by GPO-POD assay in presence of 0.5 mM oleic acid sodium", "type": "functional, cell-based", "summary_of_the_method": "as §3"}, "[20]": {"test_system": "3T3-L1", "test": "Induction of apoptosis in mouse 3T3L1 cells assessed as late apoptotic cells at 0.3 uM after 24 hrs by annexin-V-FITC and PI staining based flow cytometry (reference value: 0.03%)", "type": "functional"}, "[21]": {"test_system": "HeLa", "test": "Drug uptake in human HeLa cells measured from 5 mins to 1 hr by fluorescence analysis", "type": "ADME, cell-based"}, "[22]": {"test": "Decrease in triglyceride level in mouse 3T3L1 cells at 1 uM measured during 6 to 9 days by oil red O staining based microscopic analysis", "type": "functional, cell-based", "conditions": "3T3-L1", "summary_of_the_method": "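3T3-L1 cells given 1 µM compound during day 0-3, 0-6, 0-9, 3-6, 3-9 or 6-9 of differentiation. On Day 9, intracellular lipid measured by TG assay (Triton lysate, GPO-POD kit, per protein) and by Oil Red O staining with microscopy; n = 3.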"}}, "note": "Calls of active or inactive are those of the source. No cut-off for these calls is given here."}
{"smiles": "O=Cc1c(-c2nc(NCCN3CCCC3)c3ccccc3n2)[nH]c2ccccc12", "values": [{"measurement": "viability at 3 µM", "setting": "[1]", "value": 97.7, "unit": "%"}, {"measurement": "inhibition", "setting": "[2]", "value": "Active"}, {"measurement": "Activity", "setting": "[3]", "value": 0.39, "unit": "%"}, {"measurement": "inhibition", "setting": "[4]", "value": "Active"}, {"measurement": "inhibition", "setting": "[5]", "value": "Active"}, {"measurement": "inhibition (INH)", "setting": "[6]", "value": 70, "unit": "%"}, {"measurement": "inhibition", "setting": "[7]", "value": "Active"}, {"measurement": "inhibition", "setting": "[8]", "value": "Active"}, {"measurement": "Activity", "setting": "[9]", "value": 0.42, "unit": "%"}, {"measurement": "inhibition", "setting": "[10]", "value": "Active"}, {"measurement": "Activity", "setting": "[11]", "value": 33.5, "unit": "%"}, {"measurement": "viability at 0.3 µM", "setting": "[12]", "value": 96.5, "unit": "%"}, {"measurement": "inhibition", "setting": "[13]", "value": "Active"}, {"measurement": "inhibition", "setting": "[14]", "value": "Active"}, {"measurement": "inhibition", "setting": "[15]", "value": "Active"}, {"measurement": "inhibition", "setting": "[16]", "value": 87.6, "unit": "%"}, {"measurement": "Activity", "setting": "[17]", "value": "tde"}, {"measurement": "Activity", "setting": "[18]", "value": 3.3, "unit": "%"}, {"measurement": "inhibition", "setting": "[19]", "value": "Dose-dependent effect"}, {"measurement": "Activity", "setting": "[20]", "value": 0.47, "unit": "%"}, {"measurement": "Drug uptake", "setting": "[21]", "value": "Active"}, {"measurement": "inhibition", "setting": "[22]", "value": 60, "unit": "%"}]}
